Assay outcomes deposited in PubChem by Johns Hopkins Ion Channel Center.
Hits are enriched below; roughly 3.7% of the tested compounds scored in any of these assays.
hERG rescue – shields human hERG channel from block by proarrhythmic agents | CHO-hERG, FluxOR thallium flux, dofetilide IC70 present | Q12809 | AID 1511 | activation (rescue from dofetilide block), less the hit threshold, % at 10 µM | hit rate 0.51% among 310,000;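 active = activation above the mean of controls blocked by dofetilide plus 5 SD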;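 also: thallium influx through hERG after potassium depolarization seen as dye fluorescence rise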
KCNQ1 block – inhibitors of human KCNQ1 potassium channel | hit rate 1.3% among 310,000 | P51787 | CHO-K1 KCNQ1, FluxOR thallium flux fluorescence; hits give high values | B-score at 10 µM;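 active = compounds whose thallium flux B-score, printed positive for inhibition, exceeds three library SD while starting fluorescence stays within three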;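 also: channel opened by potassium depolarization with thallium stimulus after 20 min compound exposure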
Target sequence (P51787 whole entry, looked up): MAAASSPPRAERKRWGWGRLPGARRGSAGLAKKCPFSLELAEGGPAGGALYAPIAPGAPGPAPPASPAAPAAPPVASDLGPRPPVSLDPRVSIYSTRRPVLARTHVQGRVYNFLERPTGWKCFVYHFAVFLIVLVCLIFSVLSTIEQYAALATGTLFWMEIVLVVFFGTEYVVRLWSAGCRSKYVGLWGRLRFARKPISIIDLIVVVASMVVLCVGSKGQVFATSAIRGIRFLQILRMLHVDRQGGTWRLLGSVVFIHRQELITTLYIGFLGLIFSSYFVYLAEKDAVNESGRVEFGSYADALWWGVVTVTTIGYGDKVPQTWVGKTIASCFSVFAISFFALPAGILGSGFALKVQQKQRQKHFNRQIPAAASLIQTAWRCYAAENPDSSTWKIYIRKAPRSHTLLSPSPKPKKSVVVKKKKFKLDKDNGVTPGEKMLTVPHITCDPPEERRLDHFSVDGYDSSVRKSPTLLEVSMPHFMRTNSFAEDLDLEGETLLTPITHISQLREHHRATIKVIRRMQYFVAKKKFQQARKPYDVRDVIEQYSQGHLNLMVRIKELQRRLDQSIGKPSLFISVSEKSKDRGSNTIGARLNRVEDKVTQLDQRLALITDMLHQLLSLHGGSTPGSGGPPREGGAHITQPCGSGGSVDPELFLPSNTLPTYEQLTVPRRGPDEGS
KCNK3 block – human KCNK3 channel inhibition, primary screen; hit rate 0.84% among 340,000; B-score at 10 µM; CHO-KCNK3 thallium flux, FluxOR fluorescence; hits give low values; O14649;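 active = B-score under library mean minus 4 SD, starting fluorescence ratio at most library mean plus 5 SD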;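 also: more negative B-score means stronger inhibition of thallium flux through KCNK3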
Kir21 inh – blocks the mouse Kir2.1 inward-rectifier potassium channel; hit rate 0.85% among 310,000; HEK293-Kir2.1, FluxOR thallium flux fluorescence; hits give low values; B-score at 10 µM; P35561;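 active = fluorescence ratio B-score at or below minus 3 SD of library scores, with starting-brightness B-score within 2 SD, cut at about -4.2 in these data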;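 also: channel flux triggered by added potassium and thallium sulfate stimulus; B-score of peak minus minimum fluorescence over baseline after thallium stimulus; more negative B-score means stronger Kir2.1 block with less thallium influx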
KCNQ1 pot – human KCNQ1 channel potentiation or activation. B-score at 10 µM. AID 2648. CHO-K1 KCNQ1, thallium flux FluxOR fluorescence; hits give high values. hit rate 0.35% among 310,000;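 active = fluorescence ratio B-score, a plate-corrected score, at least three library SD, with initial intensity B-score within 5 SD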
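assay system = KCNQ1-transfected CHO-K1 cells | medium = assay buffer with matched DMSO | probe or stimulus = depolarizing K+/Tl+ stimulus, K2SO4 and Tl2SO4 each 12.5 mM in 5x stock | dosing = single dose | incubation = dye 90 min, compound 20 min, room temperature | detection = kinetic FluxOR fluorescence, 10 s baseline plus 110 s post-stimulus | evaluation = ratio B score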
KCNK9 block – human KCNK9 channel inhibition | Q9NPC2 | HEK293 KCNK9, FluxOR thallium flux fluorescence; hits give low values | B-score at 10 µM | hit rate 1.2% among 310,000 | AID 488922;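 active = ratio B-score over 3 SD below the library mean, with starting fluorescence within 5 SD of its mean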;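 also: negative B-score means less thallium flux so channel inhibition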
KCNK9 block conf – human KCNK9 inhibitor confirmation; shares compounds with KCNK9 block; HEK293 KCNK9 cells, FluxOR thallium flux fluorescence; inhibition, % at 10 µM; hit rate 43% among 4,900;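 active = thallium signal inhibited by more than 5 SD of the compound-free buffer control wells, on both duplicate plates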
Kir21 sel – selectivity of KCNK9 modulators against mouse Kir2.1 | shares compounds with KCNK9 block | Kir2.1 cells, FluxOR thallium flux fluorescence | hit rate 4% among 4,900 | inhibition, % at 10 µM | AID 492993;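 active = thallium signal drop more than 5 SD beyond the mean of the no-compound control wells, seen in both duplicate plates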;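 also: signal is fluorescence rise after thallium addition divided by baseline fluorescence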
HEK293 Tl ctr – non-induced cell nonspecific activity of KCNK9 modulators; non-induced KCNK9-HEK293, FluxOR thallium flux; hit rate 40% among 4,900; shares compounds with KCNK9 block; inhibition, % at 10 µM;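 active = thallium signal drop beyond 5 SD of the untreated control mean, on both duplicate plates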
A number is an active result; i = inactive; nt = no result shown; ! = a repeat was not active.

SMILES	hERG rescue	KCNQ1 block	KCNK3 block	Kir21 inh	KCNQ1 pot	KCNK9 block	KCNK9 block conf	Kir21 sel	HEK293 Tl ctr
Cc1cccc2nnc(-c3ccccc3)n12	nt	nt	i	nt	nt	nt	nt	nt	nt
Cc1csc(NC(=O)c2ccc(OCC3CCCO3)cc2)n1 (stereo not drawn)	i	i	i	i	i	i	nt	nt	nt
CC(C)Cc1nc(N2CCC(C(N)=O)CC2)c2nnn(Cc3ccccc3)c2n1	i	i	i	i	i	i	nt	nt	nt
COc1ccc(C(=O)NCc2nnc(SCC(=O)c3ccccc3)n2C)cc1OC	i	i	i	i	i	i	nt	nt	nt
CSc1ccc(C(=O)C2CCCN(Cc3cccc4nccnc34)C2)cc1 (stereo not drawn)	i	i	i	i	i	i	i	i	i
CC(NC(=O)c1ccc(CS(=O)(=O)c2cccc(C(F)(F)F)c2)o1)c1ccc2c(c1)OCCO2 (stereo not drawn)	i	i	i	i	i	i	i	i	i
CN(Cc1cccc(-n2cccn2)c1)C(=O)CCc1nnc(C2CCCCC2)o1	i	i	i	i	i	i	nt	nt	nt
C=CCNC(=O)c1c(CSc2ccc(Cl)cc2)noc1C(=O)NCc1ccccc1	i	i	i	i	i	i	i	i	i
CCOC(=O)Cn1cnc2scc(-c3ccc(C)c(C)c3)c2c1=O	i	i	i	i	i	i	i	i	i
CCOC(=O)CC(NC(=O)c1cccc2c1C(=O)N(Cc1cccnc1)C2)c1ccc(OC(C)C)cc1 (stereo not drawn)	i	i	i	i	i	i	i	i	i
Cc1ccc(CNC(=O)C2CCCN(S(=O)(=O)N3CC(C)CC(C)C3)C2)cc1 (stereo not drawn)	i	i	i	i	i	i	i	i	i
O=C(Nc1ccc(Br)cc1Br)c1cccc2c1C(=O)N(C1CCCCC1)C2	i	i	i	i	i	-17.7	49.5%	i	33.0%
CC(NC(=O)/C(C#N)=C/c1ccc(C(=O)O)cc1)c1ccccc1 (stereo not drawn)	i	i	i	i	i	i	i	i	i
CCn1c(N2CCN(S(=O)(=O)c3ccc(Cl)cc3)CC2)nc2ccccc21	5.8	i	i	i	i	i	i	i	i
Cn1cnc(S(=O)(=O)Nc2ccc(OC(F)F)cc2)c1	i	i	i	i	i	i	nt	nt	nt
CCCOc1ccc2c3c(c(=O)oc2c1OCCC)CCCC3	i	i	i	i	i	-12	74%	i	31%
O=C(c1cccs1)N(Cc1ccco1)c1nc(-c2ccc(F)cc2)cs1	i	6	-14	i	i	-14	64%	i	48%
NS(=O)(=O)c1ccc(CCNC(=O)CNC(=O)Cc2cccc3ccccc23)cc1	i	i	i	i	i	i	nt	nt	nt
COc1ccc(CN2CCC(CO)(CCOc3ccccc3)CC2)cc1C	i	i	i	i	i	i	nt	nt	nt
Cc1oc(-c2ccccc2Cl)nc1Cn1cccc1C1=NC(c2ccccc2)CO1 (stereo not drawn)	i	6	i	i	i	-13	54%	i	52%
CC(C)(C)c1ccc(CN2N=C(/C=C/c3ccccc3)CCC2=O)cc1	i	i	i	i	i	i	i	i	i
CN(C)c1ccc(C=c2c3cc([N+](=O)[O-])ccc3n3c2cc(-c2ccccc2)[n+]3C)cc1	nt	nt	i	nt	nt	nt	nt	nt	nt
COc1ccc(N2CCN(Cc3cc4c(cc3O)CCC4)CC2)cc1	i	i	i	i	i	i	nt	nt	nt
COC(=O)c1ccc(Cl)c(NC(=O)CN(c2ccc3c(c2)OCO3)S(C)(=O)=O)c1	i	i	i	i	i	i	nt	nt	nt
CC(NC(=O)CSCc1ccccc1Br)c1ccccc1 (stereo not drawn)	i	i	i	i	i	i	i	i	i
SMILES	hERG rescue	KCNQ1 block	KCNK3 block	Kir21 inh	KCNQ1 pot	KCNK9 block	KCNK9 block conf	Kir21 sel	HEK293 Tl ctr
NS(=O)(=O)c1ccc(NC(=O)COC(=O)COc2cccc(C(F)(F)F)c2)cc1	i	i	i	i	i	i	nt	nt	nt
O=C(OC1CCN(c2ncc(C(F)(F)F)cc2Cl)CC1)c1ccc(Cl)cc1	i	i	i	i	i	i	i	i	i
N#Cc1ccccc1NC(=O)CN1CCN(c2ccccn2)CC1	i	i	i	i	i	i	nt	nt	nt
COc1cc(OC)c(OC)cc1CN1CCN(c2ccccc2OC)CC1	i	i	i	i	i	i	nt	nt	nt
CC(C)OC(=O)c1cccc(C(=O)Nc2cccc(NC(=O)c3cccc(C(=O)OC(C)C)n3)n2)n1	i	i	i	i	i	-13	64%	i	i
CCC(=O)c1ccccc1OCCN1CCN(Cc2ccccc2)CC1	i	i	i	i	i	i	i	i	i
COc1ccc(-c2csc3ncn(-c4ccccc4OC)c(=O)c23)cc1OC	i	i	i	i	i	i	nt	nt	nt
CCCn1nc(C(=O)NNC(=O)C2CSC3(C)CCC(=O)N23)c2ccccc2c1=O (stereo not drawn)	i	i	i	i	i	i	nt	nt	nt
Cc1c(C)c2ccc(OC(C)C(=O)NC3CCN(Cc4ccccc4)CC3)cc2oc1=O (stereo not drawn)	i	i	i	i	i	i	nt	nt	nt
O=C1CC(c2ccc(O)c(O)c2)Oc2c1ccc(O)c2O (stereo not drawn)	nt	nt	i	nt	nt	nt	nt	nt	nt
COc1ccc2c(c1)-c1nc(NC(=O)c3ccco3)sc1CC2	i	i	i	i	i	-11	48%	i	i
Cc1ccc(CN2CCN(/N=C/c3ccccc3)CC2)cc1	i	i	i	i	i	i	nt	nt	nt
COCCNC(=O)/C(C#N)=C/c1ccc(N2CCOCC2)o1	i	i	i	i	i	i	nt	nt	nt
O=C(Nc1cccc(Cl)c1N1CCCC1)c1ccc([N+](=O)[O-])o1	i	i	i	i	i	-10	34.0%	i	28.5%
CCCCCCCCCCOC(=O)Cn1c(COc2ccc(OC)cc2)[n+](C)c2ccccc21	i	10	i	-8.59	i	-16.5	70.0%	75.0%	33.0%!
Cc1cc(C)nc(N=Nc2c(O)n(Cc3ccc(Cl)cc3)c3ccccc23)n1	i	i	i	i	i	-18.2	72.0%	i	26.5%
COc1ccccc1-c1coc2c(CN(C)C)c(O)ccc2c1=O	i	i	i	i	i	i	nt	nt	nt
CCOc1ccccc1C(=O)Nc1ccc(C(=O)c2ccccc2)cc1	i	i	i	i	i	-12.6	75.5%	i	31.5%
O=C(NCc1ccco1)/C(=C\c1ccc(F)cc1)NC(=O)c1ccco1	i	i	i	i	i	i	nt	nt	nt
